These results are taken from ChEMBL document CHEMBL1149273, “Calcitriol derivatives with two different side chains at C-20. II. Diastereoselective syntheses of the metabolically produced 24(R)-hydroxygemini” (J Med Chem, 2004).

One data set relates to Kidney. Description: Metabolic stability in rat kidney perfusate. The data set is classed as ADME, tissue-based.
Data set [1] relates to Mus musculus. Kind of data set: Effect on calcium level in mouse at 1 […] after four diurnal doses. Type of data set: functional, organism-based. Put shortly:
(§1)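 Mice received four diurnal administrations of drug in Miglyol vehicle, with vehicle-dosed controls, across a series of dose levels. Calcium levels (mg/dL) were then measured and reported with standard errors. The […] was assigned from these calcium levels.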

Data set [2] deals with Mus musculus. Kind of data set: Effect on calcium level in mouse at 3 […] after four diurnal doses. The data set is classed as functional, organism-based. In a few lines: as §1
Data set [3] has as its system Mus musculus. Kind of data set: Effect on calcium level in mouse at 10 […] after four diurnal doses. The data set is classed as functional, organism-based. Put shortly:
as §1

A short description of data set [4]: Maximum tolerated dose in mouse. The data set is classed as ADME, organism-based. To be noted: in vivo.
The nature of data set [5]: Inhibition of INFgamma release in MLR cells. Type of data set: functional, cell-based. Particulars: Homo sapiens.
Data set [6] can be described thus: Inhibition of INFgamma release in MLR cells relative to calcitriol. Type of data set: functional, Homo sapiens.
For data set [7], the system named is Mus musculus. Description: Effect on calcium level in mouse at 30 […] after four diurnal doses. The data set is classed as functional, organism-based. In a few lines: as §1
Data set [8] deals with Mus musculus. Kind of data set: Effect on calcium level in mouse at 100 […] after four diurnal doses. Type of data set: functional, organism-based. Put shortly:
as §1

For data set [9], the system named is Mus musculus. Description: Effect on calcium level in mouse at 0.3 ug/kg after four diurnal doses.

Usually MTD stands for the highest dose tested that stayed within the study's limit of toxicity. Read a low MTD as poorer tolerability. As usually defined, the IC50 is the concentration needed to halve the response being measured. A higher IC50 goes with a need for much substance. For `C=C1/C(=C\C=C2/CCC[C@]3(C)[C@@H](C(CCCC(C)(C)O)CCCC(C)(C)O)CC[C@@H]23)C[C@@H](O)C[C@@H]1O`, the Stability in the data set on Kidney is reported as 80%. The Calcium level was 11.1 mg/dL in the data set on Mus musculus [1], 12.3 mg/dL in the data set with Mus musculus [2] and 16.7 mg/dL with Mus musculus [3]. The same molecule yielded an MTD in [4] of less than 1 µg/kg. Further, the IC50 in [5] turned out to be 0.004 nM. The “Ratio IC50” value in data set [6] came to 0.1.

As to `CC(C)(O)CCC[C@@H](CC[C@@H](O)C(C)(C)O)[C@H]1CC[C@H]2/C(=C/C=C3C[C@@H](O)C[C@H](O)C3)CCC[C@]12C`, the Calcium level with Mus musculus [1] amounted to 9.53 mg/dL; in the data set on Mus musculus [2], 9.9 mg/dL; in the data set on Mus musculus [3], 9.43 mg/dL; in the data set with Mus musculus [7], 9.43 mg/dL; in the data set with Mus musculus [8] it was 9.57 mg/dL. Besides, in data set [4], the MTD is greater than 100 µg/kg. The same molecule showed an IC50 in data set [5] of 3.86 nM. In addition, the “Ratio IC50” value in data set [6] is 160.

Turning to `CC(C)(O)CCC[C@H](CC[C@@H](O)C(C)(C)O)[C@H]1CC[C@H]2/C(=C/C=C3C[C@@H](O)C[C@H](O)C3)CCC[C@]12C`, the Calcium level with Mus musculus [1] came to 9.63 mg/dL; with Mus musculus [2] it was 9.37 mg/dL; in the data set with Mus musculus [3], 9.57 mg/dL; in the data set with Mus musculus [7], 9.77 mg/dL; in the data set on Mus musculus [8], 10.8 mg/dL. In data set [4], this molecule yielded a maximal tolerated dose (MTD) of 30 µg/kg. This molecule registered an IC50 in data set [5] of 0.781 nM. Also, in data set [6], the “Ratio IC50” value is given as 31.

In the data set with Kidney, `C=C1/C(=C\C=C2/CCC[C@]3(C)[C@@H]([C@H](C)CCCC(C)(C)O)CC[C@@H]23)C[C@@H](O)C[C@@H]1O` [CALCITRIOL] displayed a Stability of less than 50%.

Take `C=C1/C(=C\C=C2/CCC[C@]3(C)[C@@H]([C@@H](CCCC(C)(C)O)CC[C@@H](O)C(C)(C)O)CC[C@@H]23)C[C@@H](O)C[C@@H]1O`: the Calcium level with Mus musculus [1] is 9.73 mg/dL; with Mus musculus [2], 9.63 mg/dL; in the data set with Mus musculus [9], 9.8 mg/dL. The molecule also had an MTD in data set [4] of 3 µg/kg. Further, the IC50 in data set [5] was 0.579 nM. For the same molecule, the “Ratio IC50” value in data set [6] stood at 18.

For the molecule `C=C1/C(=C\C=C2/CCC[C@]3(C)[C@@H]([C@H](CCCC(C)(C)O)CC[C@@H](O)C(C)(C)O)CC[C@@H]23)C[C@@H](O)C[C@@H]1O`, the Calcium level in the data set with Mus musculus [1] was found to be 9.7 mg/dL; with Mus musculus [2], 9.73 mg/dL; in the data set with Mus musculus [9], 9.6 mg/dL. Besides, the MTD in [4] was determined as 3 µg/kg. This molecule also gave an IC50 in data set [5] of 0.08 nM. For the same molecule, the “Ratio IC50” value in data set [6] is 2.5.

In turn, `CC(C)(O)CCCC(CCCC(C)(C)O)[C@H]1CC[C@H]2/C(=C/C=C3C[C@@H](O)C[C@H](O)C3)CCC[C@]12C` had a Stability in the data set with Kidney of 80%. The Calcium level was determined as 10 mg/dL in the data set with Mus musculus [2], 12.5 mg/dL in the data set with Mus musculus [3] and 16.5 mg/dL in the data set with Mus musculus [7]. Besides, the MTD in data set [4] was found to be 3 µg/kg. For the same molecule, in [5], the midpoint of inhibition, the IC50, lay at 0.044 nM. In data set [6], the “Ratio IC50” value is reported as 1.8.
